Compounds with a hit are over-represented: about 1.7% of the library has one in this group of screens.
APJ agonist: agonists of human APJ apelin receptor | P35414 | CHO-K1 APJ PathHunter beta-arrestin, luminescence; 0% DMSO wells, 100% apelin | activation, % at 20 µM | 0.11% of 330,000 active | AID 2520;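 active means activation more than six SD over the plate average, tested at 20 µM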;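 further: 0% = DMSO alone and 100% = apelin-13 at 10 nM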
Target sequence (P35414 whole entry, looked up): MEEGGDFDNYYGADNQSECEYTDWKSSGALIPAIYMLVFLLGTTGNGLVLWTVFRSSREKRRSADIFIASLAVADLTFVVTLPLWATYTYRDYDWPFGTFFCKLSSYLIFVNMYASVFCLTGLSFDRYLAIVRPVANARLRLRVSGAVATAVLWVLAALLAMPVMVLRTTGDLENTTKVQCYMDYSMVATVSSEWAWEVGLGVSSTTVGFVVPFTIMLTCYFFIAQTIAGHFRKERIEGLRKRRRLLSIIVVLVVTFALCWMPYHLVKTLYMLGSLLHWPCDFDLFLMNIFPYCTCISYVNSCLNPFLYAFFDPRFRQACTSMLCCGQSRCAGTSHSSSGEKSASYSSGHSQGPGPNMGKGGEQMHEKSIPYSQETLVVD
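Test system: CHO-K1 APJ beta-arrestin complementation cell line | Compound: Single test compound dose, 20 µM final, 1% DMSO | Incubation: Compound 90 min 25 °C, reagent 1 h | Measured by: beta-gal luminescence | Read-out basis: APJ–arrestin association signal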
CCR6 antagonist: blocks CCL20-driven beta-arrestin recruitment at human CCR6; CHO-K1 CCR6 PathHunter beta-arrestin, luminescence, CCL20-stimulated; inhibition, % at 20 µM; 0.49% of 340,000 active; AID 493098;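 active means compounds whose inhibition of the agonist-driven luminescence signal at 20 µM reaches about 50%, limit read from the data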;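 further: cells stimulated with CCL20 at 14 nM final; plate controls were DMSO with CCL20 for no effect and DMSO without agonist for full effect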
PfG6PD inh: PfG6PD (Plasmodium falciparum) enzyme inhibition; PfGluPho enzyme, NADPH resazurin-diaphorase fluorescence; inhibition, % at 20 µM; AID 504690; 0.78% of 350,000 active;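 active means inhibition reaching at least a set limit at 20 µM in the primary screen, cut at about 59% in these data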;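 further: 0% = DMSO wells with substrate and 100% = DMSO wells lacking glucose-6-phosphate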
Beta2AR agonist: human beta-2 adrenergic receptor agonism by FAP | P07550 | 0.43% of 340,000 active | response, % (concentration not given with the values) | AID 504454 | Am2.2-beta2AR cells, FAP receptor internalization, flow cytometry;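 active means response above a set limit, near 3 SD of response in nonfluorescent compounds, cut at about 42% in these data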
APJ antag: APJ receptor antagonism. P35414. CHO-K1 APJ beta-arrestin complementation, luminescence. inhibition, % at 20 µM. 0.32% of 330,000 active. AID 2521;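 active means inhibition above about 40% at 20 µM, limit read from the data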;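 further: cells challenged with 10 nM apelin-13 agonist together with compound; plate controls were apelin-13 plus DMSO wells for no effect and DMSO wells lacking apelin-13 for full effect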
CXCR6 inh: inhibitors of human CXCR6 receptor | CHO-K1 PathHunter CXCR6 beta-arrestin, luminescence | 0.36% of 360,000 active | inhibition, % at 20 µM; in the data active means inhibition above about 34%, passing the limit was not always enough;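 further: antagonist mode with CXCL16 agonist at 10 nM final; 0% = 10 nM CXCL16 with DMSO and 100% = unstimulated wells without agonist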
PfG6PD confirm: confirmation of Plasmodium falciparum G6PD inhibitors | AID 504753 | shares compounds with PfG6PD inh | 34% of 2,400 active | inhibition, % at 20 µM | recombinant PfGluPho, NADPH-diaphorase-resazurin fluorescence;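 active means inhibition of at least 50% at 20 µM in any single replicate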;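 further: 0% = DMSO with substrate and 100% = DMSO lacking glucose-6-phosphate substrate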
Diaphorase 10uM: inhibits diaphorase or oxidizes, flagging false PfG6PD hits | shares compounds with PfG6PD inh | diaphorase-coupled resazurin reduction, fluorescence, NADPH 10 uM | inhibition, % at 20 µM | 39% of 820 active;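 active means average inhibition reaching 50% or more with the compound at 20 µM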;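 further: resorufin red fluorescence formed as diaphorase reduces resazurin using NADPH; 0% = DMSO with enzyme and 100% = DMSO without enzyme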
Diaphorase 30uM: inhibits diaphorase or oxidizes, flagging false PfG6PD hits; shares compounds with PfG6PD inh; Diaphorase/resazurin coupled assay, resorufin fluorescence, 30 uM NADPH; inhibition, % at 20 µM; 29% of 820 active;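 active means inhibition averaging 50% or more, tested at 20 µM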;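 further: 0% = DMSO with enzyme and 100% = DMSO wells lacking diaphorase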
Active calls of the source: *; . = no result shown.

SMILES | APJ agonist | CCR6 antagonist | PfG6PD inh | Beta2AR agonist | APJ antag | CXCR6 inh | PfG6PD confirm | others
Oc1c(N=Nc2ccccc2)sc2ccccc12 | -5.1 | 33.8 | 60.2* | 7.6 | 34.3 | 19.4 | 13.0
CNc1cnn(-c2ccc(C)cc2)c(=O)c1Sc1ccc(C)cc1 | -4.4 | 7.5 | -5.3 | 1.9 | -9.7 | 1.8 | .
Cc1n[nH]c2ccc([N+](=O)[O-])cc2c1=O | . | . | -2.3 | . | . | 3.8 | .
COCCn1c(SCC(=O)c2c(N)n(C3CC3)c(=O)[nH]c2=O)nc2ccccc21 | -0.3 | 7.8 | 13.0 | -12.7 | 12.7 | -2.4 | .
COc1ccc(/C(N)=N/OC(=O)C2CCC(=O)N2S(=O)(=O)c2ccc(C)cc2)cc1OC (stereo unspecified) | 5.5 | -3.6 | -17.4 | 1.2 | -35.7 | -19.4 | .
CCn1nc(C(=O)NCC2COc3ccccc3O2)c2ccccc2c1=O (stereo unspecified) | -2.0 | 17.5 | -11.7 | -2.4 | -0.6 | -2.0 | .
Cc1cccc(NS(=O)(=O)c2nnc(NC(=O)c3cccc(C)c3)s2)c1 | -3.0 | -6.3 | -30.1 | -14.5 | -0.6 | -1.5 | .
COc1cccc(NC(=O)C(OC(=O)c2ccccc2NS(=O)(=O)c2cccs2)c2ccccc2)c1 (stereo unspecified) | -1.7 | 3.2 | 74.6* | 16.8 | 13.6 | -6.7 | 32.5
O=C(NNc1ccc([N+](=O)[O-])cc1)Nc1ccccc1 | 3.6 | 0.3 | 74.1* | 1.6 | -19.6 | -5.6 | 0.0
COc1ccc2[nH]c3c(C)c4ccncc4c(C)c3c2c1 | 0.2 | -19.6 | 60.3* | 12.5 | -91.8 | -13.3 | -22.6
Nc1nc2ccccc2n1/N=C/c1ccc2c(c1)OCO2 | -3.9 | 2.7 | 36.0 | -7.2 | -11.8 | 1.0 | .
Cc1ccc(C)c(S(=O)(=O)NNC(=O)c2sc(NS(=O)(=O)c3ccccc3)nc2C)c1 | -0.8 | 14.8 | -17.9 | 29.2 | 2.3 | 0.2 | .
CC(=O)OCC1(C)CN(c2ccccc2)NC1=O (stereo unspecified) | 4.0 | 7.2 | 97.4* | -1.8 | -20.4 | -13.2 | 89.9* | Diaphorase 10uM=-1.2;Diaphorase 30uM=-10.8
Cn1cc(SCC(=O)N2CCCc3ccccc32)c2ccccc21 | -2.8 | 7.2 | 59.7* | 4.0 | 19.8 | 0.5 | 23.3
O=C(CSc1nc2ccc(Cl)cc2[nH]1)NC1CCCc2ccccc21 (stereo unspecified) | -0.6 | 0.7 | 107.2* | -8.9 | -0.5 | -25.0 | 55.2* | Diaphorase 10uM=42.0;Diaphorase 30uM=34.2
CC(=O)Nc1ccc2c(=O)n(-c3ccccc3)sc2c1 | . | . | 127.0* | . | . | 8.9 | 105.4* | Diaphorase 10uM=-15.7;Diaphorase 30uM=0.8
Cc1cn(CC(=O)N2CCN(c3ccccn3)CC2)c(=O)[nH]c1=O | . | 16.9 | 0.9 | 7.1 | . | 9.0 | .
O=C(COC(=O)c1cc(S(=O)(=O)N2CCCC2)ccc1O)Nc1ccccc1Br | -1.3 | -0.2 | -7.8 | 8.5 | 1.9 | 3.4 | .
COc1cc(C)ccc1Oc1ccc([N+](=O)[O-])cc1 | . | 21.1 | 63.0* | 1.7 | . | -1.6 | 15.9
O=S(=O)(Nc1ccc2oc(-c3ccccc3)nc2c1)c1ccccc1 | -6.7 | 13.4 | 88.0* | 0.3 | -3.7 | 2.5 | 37.7
CCC1(C)Cc2c(sc3nc(NC)n(C)c(=O)c23)CO1 (stereo unspecified) | -3.1 | 0.0 | 7.9 | 0.8 | 11.1 | -15.7 | .
O=C1NC(=O)C([N+](=O)[O-])=C(O)C1=O | . | . | -17.0 | . | . | 0.0 | .
CCC1CCc2c(sc(NC(=O)c3cnccn3)c2C(N)=O)C1 (stereo unspecified) | -2.4 | -3.8 | 69.0* | -1.4 | -0.9 | 2.9 | 33.0
C=CC(=O)N1C/C(=C/c2ccc(Cl)cc2)C(=O)/C(=C\c2ccc(Cl)cc2)C1 | . | 61.8* | 75.7* | 25.0 | . | 49.7* | 25.7
Cc1ccc(S(=O)(=O)N2C(=O)CCC2C(=O)O/N=C(\N)c2ccccc2)cc1 (stereo unspecified) | 12.3 | -6.2 | -5.9 | -7.7 | -36.9 | -3.4 | .
COC1=C(Br)C(=O)c2ncccc2C1=O | . | 78.7* | 111.8* | -15.6 | . | 58.8* | 91.2* | Diaphorase 10uM=72.5*;Diaphorase 30uM=75.1*
C(#Cc1ccccc1)C[N+]1(CC#Cc2ccccc2)CCCC1 | -3.8 | 6.3 | 1.3 | 4.9 | 2.2 | -3.8 | .
